# NPY2 pot ag: potentiates or activates human NPY-Y2 receptor; activation, % at 3.6 µM; cells expressing NPY-Y2, potentiator/agonist read-out; AID 1359; actives 0.45% (n = 220,000); in the data active = activation above about 27%;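 note: cells stimulated with NPY near EC25 plus isoproterenol at EC100; 0% = vehicle plus submaximal agonist and 100% = vehicle plus saturating agonist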
# Target sequence (P49146 whole entry, looked up): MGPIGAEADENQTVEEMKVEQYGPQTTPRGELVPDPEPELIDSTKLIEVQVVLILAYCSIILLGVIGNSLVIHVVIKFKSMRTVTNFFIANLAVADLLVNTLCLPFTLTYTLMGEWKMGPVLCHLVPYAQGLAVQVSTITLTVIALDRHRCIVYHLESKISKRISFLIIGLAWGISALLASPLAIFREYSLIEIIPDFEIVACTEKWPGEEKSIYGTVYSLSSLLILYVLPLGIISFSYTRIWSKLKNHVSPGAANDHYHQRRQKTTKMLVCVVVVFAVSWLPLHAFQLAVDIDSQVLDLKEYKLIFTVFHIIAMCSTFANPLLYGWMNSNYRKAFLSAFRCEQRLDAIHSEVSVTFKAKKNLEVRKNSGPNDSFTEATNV
# Wee1 stabilizer: inhibitors of human Wee1 degradation. actives 1.2% (n = 220,000). HeLa Luc-Wee1K328M stability, luciferase luminescence; 100% = proteasome inhibitor MG132 effect. reporter increase, % at 5 µM;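 active = activation above the mean of all tested compounds plus 3 SD, set per screening run, cut at about 8.8% in these data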;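 note: cells exposed to compound for 20 h before luminescence read; 0% = DMSO alone and 100% = MG132 at 30 µM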
# NPY Y1 blocker: antagonists of human neuropeptide Y receptor Y1; AID 1040; HEK293-CNG Y1 cells, membrane potential fluorescence; NPY at EC95, then isoproterenol; inhibition, % at 3.6 µM; actives 1% (n = 200,000); P25929;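 active = inhibition above the campaign mean inhibition of all tested compounds plus 3 SD, cut at about 20% in these data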;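 note: 0% = DMSO wells given NPY plus isoproterenol and 100% = isoproterenol alone without NPY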
#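 Material: HEK293 cells with Y1 receptor plus CNG channel; times: compound incubation 1 h at room temperature, readout 45 min post-stimulation; signal: fluorescence, membrane potential probe; read-out basis: fluorescence ratio normalized to % inhibition between controls; benchmarks: full-block control isoproterenol-only wells, zero-block control NPY plus isoproterenol wells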
# Hsp70 activator: Hsp70 transcriptional activation, primary screen; HeLa Hsp70 promoter luciferase reporter, luminescence; scaled: vehicle 0, proteasome-inhibitor control 100%; AID 1203; activation, % at 10 µM; actives 0.04% (n = 200,000);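 active = activation above the mean across all tested compounds plus 3 SD, cutoff set per campaign, cut at about 5.5% in these data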;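 note: 100% = MG132 at 30 µM as the positive control and 0% = DMSO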
# NPY1 pot ag: potentiators or agonists of human neuropeptide Y receptor Y1 | activation, % at 3.6 µM | P25929 | actives 0.37% (n = 220,000) | NPY-Y1 expressing cells, potentiator/agonist activation; in the data active = activation above about 33%, passing the limit was not always enough;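 note: cells stimulated with NPY at EC10 then isoproterenol at EC100; 0% = low agonist plus stimulus and 100% = saturating agonist plus stimulus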
# NPY Y2 blocker: NPY-Y2 (human) receptor antagonism | NPY-Y2 expressing cells, antagonist mode | inhibition, % at 2.7 µM | actives 0.99% (n = 140,000) | AID 793; in the data active = inhibition above about 17%;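 note: 0% = vehicle with agonist challenge and 100% = reference antagonist with challenge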
# * hit, by the source's call; x = no result given. Most compounds without a hit are left out; they make up all but 3% or so of the library.
SMILES,NPY2 pot ag,Wee1 stabilizer,NPY Y1 blocker,Hsp70 activator,NPY1 pot ag,NPY Y2 blocker
CC(=O)Oc1c(C)cc(Cl)cc1C(=O)Nc1ccc([N+](=O)[O-])cc1Cl,25,4,16,0,-49,20*
CCSc1nnc(NC(=O)NC(CC)(C(F)(F)F)C(F)(F)F)s1,23,0,1,0,47*,0
Cc1cccc(S(=O)(=O)Nc2nc3ccccc3nc2Nc2ccc3c(c2)OCO3)c1,-4,6,0,0,-4,0
O=C(O)/C=C/C(=O)Nc1ccc2c(c1)C(=O)c1ccccc1C2=O,2,9.9*,x,x,-1,x
Cc1ccc2[nH]c(=O)c(CN(Cc3ccco3)C(=O)CN3CCCC(C)C3)cc2c1 (stereo not given),-21,-2,4,0,-20,x
O=C(NC1CCCCCCC1)c1ccccc1O,4,-1,4,0,-8,-1
O=C(N=C1N=C2C=CC(Br)=CN2Cc2ccccc21)c1ccc([N+](=O)[O-])cc1[N+](=O)[O-],-8,11*,x,x,13,x
CCC(=O)NC1CCN(C(=S)NC)CC1,-5,2,10,0,20,x
CC(C)(C)NS(=O)(=O)c1ccc(NS(=O)(=O)c2ccc(F)cc2)cc1,90*,0,5,0,-1,1
O=C(Cc1ccccc1)NS(=O)(=O)c1ccc(N=NN2CCOCC2)cc1,-4,1,3,0,9,x
Cc1cccc(Nc2nc(-c3ccncc3)cs2)c1,35*,0,-21,1,47*,x
CCOC(=O)c1cc(C)n(-c2ccc(OC)c(OC)c2)c1C,2,1,3,0,-9,3
S=C1NCN(CCc2ccccc2)CN1Cc1ccccc1,-7,9.6*,x,x,2,x
O=S(=O)(c1ccccc1S(=O)(=O)N1CCCCC1)N1CCCCC1,18,9.1*,11,0,-4,-1
COc1ccc(N2CCN(C(=O)c3ccc(NS(=O)(=O)c4cccs4)cc3)CC2)cc1,15,9.0*,-4,0,1,x
CCOC(=O)C1CCN(C(=O)c2ccc(Cl)c(NC3=NC4CS(=O)(=O)CC4S3)c2)CC1 (stereo not given),-1,0,4,0,-29,2
CC(=C/C(=O)O)/C=C/c1ccc([N+](=O)[O-])cc1,-8,11*,0,0,-24,2
Cc1ccc(OCCN2C(=O)C(=O)c3cc(C)ccc32)cc1,-24,-3,21*,0,-18,x
N#CCSc1nc2ccccc2c(=O)n1CCC(=O)NC1CCCCC1,-18,-2,-5,1,-13,0
Cc1cccc(NCC(=O)NNC(=S)Nc2ccccc2)c1,-5,-2,0,0,16,x
CCCNC(=O)N1CCN(S(C)(=O)=O)CC1,10,-4,-3,0,1,x
Cc1cccc(NC(=S)N2CCC(C(N)=O)(N3CCCCC3)CC2)c1C,-2,0,-5,0,18,x
COc1ccc(Nc2cc(C(=O)NCCCN3CCN(C)CC3)c3ccccc3n2)cc1,-23,-1,-3,0,16,-1
Cc1ccc(NC(=S)N2CCC(N(C)CC3CCCO3)CC2)cc1 (stereo not given),10,1,0,0,-11,x
CCOc1ccc(-c2nnc3n2N=C(c2ccc(OC)cc2)CS3)cc1,-20,-1,0,0,-6,4
SMILES,NPY2 pot ag,Wee1 stabilizer,NPY Y1 blocker,Hsp70 activator,NPY1 pot ag,NPY Y2 blocker
CN(CCO)c1cc(NCCCN2CCC(Cc3ccccc3)CC2)c2nonc2c1[N+](=O)[O-],29*,-2,-2,0,51*,x
COC(=O)c1c(CSc2ccc(C)c(C)c2)noc1C(=O)NCc1ccc(OC)cc1,-35,-4,23*,0,-15,22*
O=C(CSc1nnc(Cc2cccs2)n1Cc1ccco1)Nc1ccc(Cl)cc1Cl,-6,-1,31*,0,-20,23*
Cc1nc(N2CCCCC2)sc1C(=O)c1ccc(Cl)c([N+](=O)[O-])c1,47*,0,-11,0,48*,x
CCCN1CN(CCc2ccccc2)CNC1=S,-4,-3,3,0,14,2
COc1ccc(Cc2n[nH]c(=S)n2C)cc1Br,3,-2,2,0,-4,x
COc1ccc(NC(=O)c2ccc(OC(F)F)cc2)cc1Cl,-4,-1,6,0,-14,3
COC(=O)CSc1nnc(-c2ccc(S(=O)(=O)NCc3ccccc3Cl)cc2)o1,81*,-1,-17,0,80*,0
NC(=O)C(CC(=O)O)NC(=O)[C@@H]1CCOc2c(I)cc([N+](=O)[O-])cc2C(=O)N[C@@H](CCC(=O)O)C(=O)N[C@@H](CO)C(=O)N1 (stereo not given in full),-11,8.8*,-3,0,0,1
O=C(N/N=C/c1ccccc1)c1sccc1OCc1ccc(F)cc1,-19,-2,1,0,-12,20*
COCCNC(=O)c1cc(S(=O)(=O)N(C)c2ccccc2OC)ccc1C,7,-1,x,x,16,x
C/C=C(\C)C(=O)OC1c2c(ccc3ccc(=O)oc23)OC(C)(C)C1OC(C)=O (stereo not given),-2,-3,4,0,-17,10
Cc1ccc(C(=O)N2CCN(c3ccc([N+](=O)[O-])cc3-n3cccc3)CC2)cc1,-14,3,x,x,-23,x
Cc1nn(-c2ccccc2)c(C)c1/C=N/n1cnnc1,1,0,0,0,12,x
COC(=O)C1=C(C)N(Cc2ccco2)C(=O)N[C@H]1c1ccc(Br)cc1,9,-4,3,0,18,1
O=C(NNc1cccc([N+](=O)[O-])c1)/C(=C\c1cccnc1)NC(=O)c1ccccc1,21,-3,x,x,15,x
N#CCSc1nc2ccccc2c(=O)n1C1CCCCC1,-3,4,21*,0,1,x
CSCCC(N=C(NS(=O)(=O)c1ccccc1)c1ccccc1)C(=O)O (stereo not given),4,-3,x,x,11,x
O=C1c2ccccc2C(=O)C1c1nccc2ccccc12,18,10*,-1,0,10,4
CCOC(=O)C/C(N)=N/NC(=O)c1ccc(Cl)cc1Cl,-9,11*,-3,0,-1,x
C/C(=N\Nc1ccc(F)cc1)c1ccncc1,11,-1,-8,0,13,-1
CC(=O)c1ccc(N=Nc2ccc(N(C)C)cc2)cc1,3,5,-6,0,24,x
C=CCN=C1S/C(=C/c2cccc([N+](=O)[O-])c2)C(=O)N1CC=C,-9,9.9*,x,x,-8,x

# Assay outcomes as filed in PubChem.
